≈ marks a conversion by molar mass, not a printed value.
How the values were obtained:
Salmonella typhimurium = assay: Compound was tested for its antibacterial activity against Salmonella Typhimurium 538003 strain.; type: functional, Salmonella enterica subsp. enterica serovar Typhimurium; settings: Salmonella enterica
Enterococcus faecalis [1] = assay: Compound was tested for its antibacterial activity against Streptococcus faecalis 58511 strain.; type: functional
Klebsiella aerogenes = assay: Compound was tested for its antibacterial activity against Klebsiella aerogenes 331001 strain.; type: functional
Enterobacter = assay: Compound was tested for its antibacterial activity against Enterobacter 250002 strain.; type: functional
Staphylococcus aureus [2] = assay: Compound was tested for its antibacterial activity against Staphylococcus aureus NCIB 8625 strain.; type: functional
Escherichia coli [3] = assay: Compound was tested for its antibacterial activity against Escherichia coli NCIB 8879 strain.; type: functional
Serratia marcescens = assay: Compound was tested for its antibacterial activity against Serratia marcescens ATCC 14756 strain.; type: functional
Haemophilus influenzae [4] = assay: Compound was tested for its antibacterial activity against Haemophilus influenzae NCTC 4560 strain.; type: functional
Staphylococcus aureus [5] = assay: Compound was tested in vitro for its antibacterial activity against Staphylococcus aureus 561037 strain.; type: functional
Escherichia coli [6] = assay: In vivo antibacterial activity was measured relative to alafosfalin against Escherichia coli 281007 strain after po administration.; type: functional
In short: (§1)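 Mouse septicaemia model infected with E. coli 281007. Compound was dosed at 1, 3 and 5 h after infection, orally (po) for line 13 and subcutaneously (sc) for line 14. Activity is the relative molar activity of the analogue versus the L-Ala-L-Ala(P) reference, with both CD50 values taken in µmol/kg.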

Escherichia coli [7] = assay: In vivo antibacterial activity was measured relative to alafosfalin against Escherichia coli 281007 strain after sc administration.; type: functional; in short: as §1
Enterococcus faecalis [8] = assay: Compound was tested in vitro for its antibacterial activity against Streptococcus faecalis FS5 strain.; type: functional
Haemophilus influenzae [9] = assay: Compound was tested in vitro for its antibacterial activity against Haemophilus influenzae NCTC 4560 strain.; type: functional
Escherichia coli [10] = assay: Compound was tested in vitro for its antibacterial activity against Escherichia coli NCIB 8879 strain.; type: functional

| Compound | MIC (Salmonella typhimurium) [µg/mL] | MIC (Enterococcus faecalis [1]) [µg/mL] | MIC (Klebsiella aerogenes) [µg/mL] | MIC (Enterobacter) [µg/mL] | MIC (Staphylococcus aureus [2]) [µg/mL] | MIC (Escherichia coli [3]) [µg/mL] | MIC (Serratia marcescens) [µg/mL] | MIC (Haemophilus influenzae [4]) [µg/mL] | MIC (Staphylococcus aureus [5]) [µg/mL] | CD50 (Escherichia coli [6]) [relative molar activity] | CD50 (Escherichia coli [7]) [relative molar activity] | MIC (Enterococcus faecalis [8]) [µg/mL] | MIC (Haemophilus influenzae [9]) [µg/mL] | MIC (Escherichia coli [10]) [µg/mL] |
| --- | --- | --- | --- | --- | --- | --- | --- | --- | --- | --- | --- | --- | --- | --- |
| C[C@@H](NC(=O)[C@@H](N)Cc1ccccc1)P(=O)(O)O | 32 (≈ 118 µM) | 2 (≈ 7.35 µM) | 1 (≈ 3.67 µM) | 2 (≈ 7.35 µM) | 4 (≈ 14.7 µM) | 0.5 (≈ 1.84 µM) | 4 (≈ 14.7 µM) | 32 (≈ 118 µM) |  |  |  |  |  |  |
| C[C@@H](NC(=O)[C@@H](N)CC[S+](C)[O-])P(=O)(O)O (stereo not given in full) | > 128 | 4 (≈ 14.7 µM) | 4 (≈ 14.7 µM) | 32 (≈ 118 µM) | 8 (≈ 29.4 µM) | 4 (≈ 14.7 µM) | 32 (≈ 118 µM) | 16 (≈ 58.8 µM) |  |  |  |  |  |  |
| CCC[C@H](NC(=O)CNC)C(=O)N[C@@H](CCC)C(=O)N[C@H](C)P(=O)(O)O |  |  |  |  |  |  |  |  | 16 (≈ 40.6 µM) | 1.1 | 1.9 | 0.12 (≈ 0.304 µM) | 0.015 (≈ 0.038 µM) | 0.04 (≈ 0.101 µM) |
| C[C@@H](NC(=O)[C@@H](N)CF)P(=O)(O)O | 32 (≈ 149 µM) | 32 (≈ 149 µM) | 4 (≈ 18.7 µM) | 32 (≈ 149 µM) | 16 (≈ 74.7 µM) | 0.25 (≈ 1.17 µM) |  | 8 (≈ 37.4 µM) |  |  |  |  |  |  |
| C[C@@H](NC(=O)[C@@H](N)CCC/N=C(\N)N[N+](=O)[O-])P(=O)(O)O | 64 (≈ 196 µM) | 2 (≈ 6.13 µM) | 2 (≈ 6.13 µM) | 8 (≈ 24.5 µM) | 32 (≈ 98.1 µM) | 0.5 (≈ 1.53 µM) | 4 (≈ 12.3 µM) |  |  |  |  |  |  |  |
| CSCC[C@H](N)C(=O)N[C@H](C)P(=O)(O)O | 8 (≈ 31.2 µM) | 1 (≈ 3.9 µM) | 0.12 (≈ 0.468 µM) | 1 (≈ 3.9 µM) | 1 (≈ 3.9 µM) | 0.25 (≈ 0.976 µM) | 2 (≈ 7.8 µM) | 16 (≈ 62.4 µM) |  |  |  |  |  |  |
| C[C@@H](NC(=O)[C@@H](N)CCCN=C(N)N)P(=O)(O)O | 32 (≈ 114 µM) | 16 (≈ 56.9 µM) | < 0.12 | 1 (≈ 3.56 µM) | 16 (≈ 56.9 µM) | 0.25 (≈ 0.889 µM) | 2 (≈ 7.11 µM) | 128 (≈ 455 µM) | 16 (≈ 56.9 µM) | 7.7 | 8.3 | 16 (≈ 56.9 µM) | 128 (≈ 455 µM) | 0.25 (≈ 0.889 µM) |
| CCCSC[C@H](N)C(=O)N[C@H](C)P(=O)(O)O | 0.25 (≈ 0.925 µM) | 2 (≈ 7.4 µM) | 0.03 (≈ 0.111 µM) | 0.06 (≈ 0.222 µM) | 8 (≈ 29.6 µM) | 0.06 (≈ 0.222 µM) | 0.5 (≈ 1.85 µM) | 64 (≈ 237 µM) |  |  |  |  |  |  |
| C[C@H](N)C(=O)N[C@@H](C)C(=O)N[C@H](C)P(=O)(O)O |  |  |  |  |  |  |  |  | 4 (≈ 15 µM) |  |  | 0.06 (≈ 0.225 µM) | 0.06 (≈ 0.225 µM) | 0.5 (≈ 1.87 µM) |
| CCC[C@H](NC(=O)[C@H](CC(C)C)NC)C(=O)N[C@@H](CCC)C(=O)N[C@H](C)P(=O)(O)O |  |  |  |  |  |  |  |  | 32 (≈ 71 µM) |  |  | 0.25 (≈ 0.555 µM) | 0.25 (≈ 0.555 µM) | 2 (≈ 4.44 µM) |
| C[C@H](N)C(=O)N[C@@H](C)C(=O)N[C@@H](C)C(=O)N[C@H](C)P(=O)(O)O |  |  |  |  |  |  |  |  | 32 (≈ 94.6 µM) |  |  | 0.25 (≈ 0.739 µM) | 0.06 (≈ 0.177 µM) | 0.12 (≈ 0.355 µM) |
| CCC[C@H](NC(=O)[C@H](CCC)NC(=O)[C@@H](NC)C(C)C)C(=O)N[C@H](C)P(=O)(O)O |  |  |  |  |  |  |  |  | > 128 |  |  | 8 (≈ 18.3 µM) | 0.25 (≈ 0.573 µM) | 16 (≈ 36.7 µM) |
| CCC[C@H](NC)C(=O)N[C@@H](CCC)C(=O)N[C@@H](CCC)C(=O)N[C@H](C)P(=O)(O)O |  |  |  |  |  |  |  |  | 8 (≈ 18.3 µM) |  |  | 0.06 (≈ 0.137 µM) | 0.25 (≈ 0.573 µM) | 0.5 (≈ 1.15 µM) |
| C[C@@H](NC(=O)[C@@H](N)CCS(C)(=O)=O)P(=O)(O)O | > 128 | 4 (≈ 13.9 µM) | 32 (≈ 111 µM) | > 128 | 32 (≈ 111 µM) | 16 (≈ 55.5 µM) | > 128 | 32 (≈ 111 µM) |  |  |  |  |  |  |
| C[C@@H](NC(=O)[C@@H](N)Cc1cccs1)P(=O)(O)O | 4 (≈ 14.4 µM) | 2 (≈ 7.19 µM) | 0.25 (≈ 0.898 µM) | 1 (≈ 3.59 µM) | 32 (≈ 115 µM) | 0.5 (≈ 1.8 µM) | 4 (≈ 14.4 µM) | 32 (≈ 115 µM) |  |  |  |  |  |  |
| C[C@@H](NC(=O)[C@@H](N)CCCCN=C(N)N)P(=O)(O)O | 2 (≈ 6.77 µM) | 2 (≈ 6.77 µM) | 0.12 (≈ 0.406 µM) | 2 (≈ 6.77 µM) | 128 (≈ 433 µM) | 0.25 (≈ 0.847 µM) | 2 (≈ 6.77 µM) | 64 (≈ 217 µM) |  |  |  |  |  |  |
| CSC[C@H](N)C(=O)N[C@H](C)P(=O)(O)O | 0.25 (≈ 1.03 µM) | 2 (≈ 8.26 µM) | 0.03 (≈ 0.124 µM) | 0.03 (≈ 0.124 µM) | 16 (≈ 66.1 µM) | 0.03 (≈ 0.124 µM) | 0.5 (≈ 2.06 µM) | 4 (≈ 16.5 µM) |  |  |  |  |  |  |
| CCC[C@H](N)C(=O)N[C@H](C)P(=O)(O)O | 0.25 (≈ 1.12 µM) | 1 (≈ 4.46 µM) | 0.015 (≈ 0.0669 µM) | 0.25 (≈ 1.12 µM) | 8 (≈ 35.7 µM) | 0.03 (≈ 0.134 µM) | 0.5 (≈ 2.23 µM) | 4 (≈ 17.8 µM) | 8 (≈ 35.7 µM) | 1.1 | 8.8 | 1 (≈ 4.46 µM) | 4 (≈ 17.8 µM) | 0.03 (≈ 0.134 µM) |
| CNCC(=O)N[C@@H](C)C(=O)N[C@@H](C)C(=O)N[C@H](C)P(=O)(O)O |  |  |  |  |  |  |  |  | > 128 | 1.05 | 8 | 0.06 (≈ 0.177 µM) | 0.03 (≈ 0.0887 µM) | 0.016 (≈ 0.0473 µM) |
| C[C@@H](NC(=O)[C@@H](N)CS)P(=O)(O)O | > 128 | > 128 | 16 (≈ 70.1 µM) | > 128 | > 128 | 32 (≈ 140 µM) | > 128 | > 128 |  |  |  |  |  |  |
| C[C@H](N)C(=O)N[C@@H](C)P(=O)(O)O [ALAFOSFALIN] | 64 (≈ 326 µM) | 2 (≈ 10.2 µM) | 0.5 (≈ 2.55 µM) | 1 (≈ 5.1 µM) | 32 (≈ 163 µM) | 1 (≈ 5.1 µM) | 8 (≈ 40.8 µM) | 64 (≈ 326 µM) | 4 (≈ 20.4 µM) | 1 | 1 | 2 (≈ 10.2 µM) | 4 (≈ 20.4 µM) | 0.5 (≈ 2.55 µM) |

From ChEMBL document CHEMBL1123207, “Synthesis and structure-activity relationships of antibacterial phosphonopeptides incorporating (1-aminoethyl)phosphonic acid and (aminomethyl)phosphonic acid” (1986)
